ABHD5-PLIN5 inh = ABHD5-PLIN5 interaction inhibitors, primary screen, cell lysate, split luciferase complementation, luminescence; Perilipin-5 (Homo sapiens) + 1-acylglycerol-3-phosphate O-acyltransferase ABHD5 (Homo …; Split G. princeps luciferase complementation, 4 h; inhibition, % at 4 µM; 0.78% of 360,000 active; AID 602281, 2012;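 active = inhibition above the mean inhibition across every tested compound plus 3 SD, cut at about 22% in these data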;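 note: 0% = DMSO only wells and the 100% control is not disclosed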
Beta2AR agonist = beta2AR agonists driving receptor internalization, primary screen, cell-based, FAP fluorogen, flow cytometry; Am2.2-beta2AR cells; 0.43% of 340,000 active; Beta-2 adrenergic receptor (Homo sapiens), P07550; response, % (test concentration not listed);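 active = response above a set limit, near 3 SD of response in nonfluorescent compounds, cut at about 42% in these data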
PfGluPho inh = PfG6PD enzyme inhibitors, primary screen, biochemical, fluorescence intensity, uHTS. PfGluPho enzyme, NADPH resazurin-diaphorase fluorescence. inhibition, % at 20 µM. 0.78% of 350,000 active. AID 504690, 2011;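 active = inhibition reaching at least a set limit at 20 µM in the primary screen, cut at about 59% in these data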;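 note: 0% = DMSO wells with substrate and 100% = DMSO wells lacking glucose-6-phosphate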
MC4R antag cAMP = MC4R antagonists of cAMP signaling, primary screen, cell-based, TR-FRET, antagonist arm of biased-ligand search; MC4R-expressing cells, MTII-stimulated cAMP, LANCE TR-FRET; inhibition, % at 6.5 µM; 0.48% of 360,000 active; AID 540295, 2011;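 active = inhibition above its plate's cutoff, the mean of tested wells on that plate plus 3 SD, cut at about 29% in these data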;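 note: 0% = Melanotan II alone and 100% = Melanotan II plus saturating MCL0020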
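System – human MC4R-expressing U2OS cells · Also added – Melanotan II · Dosing – one concentration, 6.5 µM nominal · Timing – 30-min compound, 1-h challenge, 1-h detection, room temperature · Measured by – Eu-cAMP/anti-cAMP TR-FRET, emission 671 nm · Replicates – singlicate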
MC4R barr agon = MC4R agonists recruiting beta-arrestin, primary screen, cell-based, luminescence, agonist arm of biased-ligand search. U2OS MC4R beta-arrestin complementation; percent of melanotan II response, DMSO zero. 0.98% of 360,000 active. AID 540308, 2011. activation, % at 8.9 µM;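 active = activation above a per-plate cutoff, the mean activation of sample wells on that plate plus 3 SD, cut at about 8% in these data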
cAMP nonselect = nonselective cAMP signaling inhibitors, parental cells, counter-screen for MC4R biased antagonist project, cell-based, TR-FRET, U2OS, forskolin, triplicate; LANCE TR-FRET; inhibition, % at 6.5 µM; shares compounds with MC4R antag cAMP; AID 602193, 2012; 26% of 1,600 active;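 active = mean inhibition over triplicates above the low-control well mean plus 3 SD, set per campaign, cut at about 13% in these data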;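 note: signal is single emission at 671 nm which falls as cellular cAMP rises; 0% = forskolin-stimulated wells and 100% = buffer without forskolin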
MC4R antag conf = MC4R cAMP antagonists, retest, confirmation, cell-based, TR-FRET; 27% of 1,600 active; MC4R-expressing cells, MTII-stimulated cAMP; shares compounds with MC4R antag cAMP; inhibition, % at 6.5 µM; AID 602195, 2012; in the data active = inhibition above about 29%;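 note: 0% = agonist stimulated wells alone and 100% = agonist stimulated wells plus saturating reference antagonist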
MC4R barr ag = MC4R beta-arrestin agonists, retest, confirmation, cell-based, luminescence, U2OS; shares compounds with MC4R barr agon; U2OS MC4R beta-arrestin recruitment; scaled DMSO 0%, Melanotan II 100%; activation, % at 8.9 µM; 31% of 2,400 active; AID 602192, 2012;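 active = mean activation across replicates above the hit cutoff set in the earlier primary screen, cut at about 8% in these data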
MOR DOR agonist = agonists of MOR-DOR heterodimerization, counter-screen for MC4R biased agonist project, cell-based, luminescence; activation, % at 9.2 µM; shares compounds with MC4R barr agon; 5.8% of 2,400 active; U2OS PathHunter beta-arrestin, beta-gal luminescence; percent of deltorphin B response, DMSO zero;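 active = mean activation across replicates exceeds the hit threshold derived in the earlier primary screen, cut at about 18% in these data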;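 note: 100% = deltorphin B at 0.9 µM final and 0% = DMSO alone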
Target sequence (P35372 whole entry, looked up): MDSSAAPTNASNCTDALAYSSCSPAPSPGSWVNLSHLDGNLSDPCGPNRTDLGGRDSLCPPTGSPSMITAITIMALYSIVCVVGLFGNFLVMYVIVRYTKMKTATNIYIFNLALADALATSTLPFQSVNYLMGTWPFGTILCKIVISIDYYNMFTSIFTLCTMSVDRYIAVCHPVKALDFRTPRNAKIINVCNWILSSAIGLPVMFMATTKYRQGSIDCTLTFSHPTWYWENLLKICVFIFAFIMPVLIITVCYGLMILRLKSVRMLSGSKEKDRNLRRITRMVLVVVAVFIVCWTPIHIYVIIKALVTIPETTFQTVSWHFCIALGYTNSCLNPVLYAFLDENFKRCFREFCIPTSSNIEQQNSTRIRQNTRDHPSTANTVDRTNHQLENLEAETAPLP
Target sequence (P41143 whole entry, looked up): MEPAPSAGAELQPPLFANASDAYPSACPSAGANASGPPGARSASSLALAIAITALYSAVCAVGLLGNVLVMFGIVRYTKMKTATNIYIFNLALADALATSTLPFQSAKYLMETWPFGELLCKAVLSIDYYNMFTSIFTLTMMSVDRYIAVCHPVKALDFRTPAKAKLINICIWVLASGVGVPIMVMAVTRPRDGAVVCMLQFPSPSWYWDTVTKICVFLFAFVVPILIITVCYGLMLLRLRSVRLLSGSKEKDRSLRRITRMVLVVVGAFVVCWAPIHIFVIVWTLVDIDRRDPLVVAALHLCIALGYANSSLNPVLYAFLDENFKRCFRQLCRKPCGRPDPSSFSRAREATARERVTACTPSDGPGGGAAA
ABHD5 PLIN5 conf = ABHD5-PLIN5 interaction inhibitors, confirmation, biochemical, luminescence | inhibition, % at 4 µM | AID 651612, 2012 | 67% of 2,200 active | shares compounds with ABHD5-PLIN5 inh; in the data active = inhibition above about 23%;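 note: 0% = DMSO vehicle wells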
HNF4 counter = HNF4 dimerization inhibitors, counter-screen for ABHD5-PLIN5 interaction inhibitor project, biochemical, split-luciferase complementation, luminescence; shares compounds with ABHD5-PLIN5 inh; 77% of 2,200 active; inhibition, % at 4 µM;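 active = mean inhibition across replicate wells exceeding the computed hit threshold, cut at about 13% in these data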;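 note: light from luciferase halves that rejoin when HNF4 fusion proteins dimerize; 0% = DMSO only wells and the 100% control is not given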
Active calls of the source: *; nt = not tested or not shown. Rows were chosen to be rich in hits. Some 3% of all compounds tested hit in one or more screens of this group.

SMILES | ABHD5-PLIN5 inh | Beta2AR agonist | PfGluPho inh | MC4R antag cAMP | MC4R barr agon | cAMP nonselect | MC4R antag conf | others
Cc1ccc(C2=NN3C(C2)c2ccccc2OC32C(=O)Nc3ccccc32)cc1 (configuration not stated) | 6 | 3 | 15 | 5 | 10* | nt | nt | MC4R barr ag=9.1*;MOR DOR agonist=20*
Fc1ccc(-c2nnsc2Sc2ccccn2)cc1 | 3 | -1 | 5 | 1 | 12* | nt | nt | MC4R barr ag=-1;MOR DOR agonist=3
O=C(Nc1ccccc1)c1nc2ccccc2s1 | 3 | -4 | 50 | 1 | -1 | nt | nt
S=C(Nc1cc(Cl)cc(Cl)c1)NC1CCN(Cc2ccccc2)CC1 | 3 | 13 | 17 | 5 | 13* | nt | nt | MC4R barr ag=8;MOR DOR agonist=22*
CCOC(=O)/C(=N\Nc1ccc(C(C)=O)cc1)c1csc(Nc2ccccc2)n1 | 1 | -7 | 4 | 21 | 21* | nt | nt | MC4R barr ag=13*;MOR DOR agonist=4
Cc1cc(C(=O)O)ccc1-n1c(C)cc(/C=C(/C#N)C(=O)Nc2ccccc2)c1C | -3 | -3 | 8 | 31* | -1 | -1 | -1
C=CCc1c(C)c(C#N)c2nc3ccccc3n2c1N1CCCCC1 | 7 | 1 | -21 | -2 | -1 | nt | nt
COc1cccc(CC2(CO)CCCN(Cc3ccccc3-c3ccco3)C2)c1 (configuration not stated) | 4 | 0 | 15 | 3 | 2 | nt | nt
O=C(COC(=O)c1cnc(Cl)c(Cl)c1)NCc1cccs1 | -1 | 0 | 5 | 36* | -2 | 22* | 35*
CCOCCOC(=O)COc1ccc2c(=O)c(Oc3ccc(OC)cc3)coc2c1 | 6 | 3 | 7 | 29* | -1 | 24* | 28
Nc1c(C(=O)N/N=C/c2ccc(Cl)cc2)cnn1-c1ccccc1 | -5 | -12 | 2 | 9 | 4 | nt | nt
CCc1nnc(NC(=O)c2nc(S(=O)(=O)Cc3cccc(C)c3)ncc2Cl)s1 | 33* | 14 | -17 | 39* | 0 | 20* | 32* | ABHD5 PLIN5 conf=82*;HNF4 counter=49*
COc1c(C(=O)Nc2ccc(Br)cn2)ccc2ccccc12 | -1 | -4 | 5 | -1 | 12* | nt | nt | MC4R barr ag=0;MOR DOR agonist=4
CCn1nc(C)cc1-c1nnc(Sc2ncc([N+](=O)[O-])s2)n1C | 24* | 39 | 29 | 46* | -3 | 28* | 58* | ABHD5 PLIN5 conf=25*;HNF4 counter=110*
Cc1ccc(-c2nc3ccccc3o2)cc1NC(=O)c1ccc2c(c1)OCO2 | -1 | -1 | 23 | 13 | 8 | nt | nt
CC(C)[C@H]1COC(NC2=N[C@@H](C(C)C)CO2)=N1 | 4 | -1 | 2 | -1 | 0 | nt | nt
COc1ccc(CCN2C(=O)CCC2(C)c2nnnn2Cc2ccccc2)cc1OC (configuration not stated) | 0 | nt | nt | nt | nt | nt | nt
COC(=O)C(Cc1ccccc1)NC(=O)C(CC(C)C)NC(=O)OC(C)(C)C (configuration not stated) | 4 | 2 | 1 | 7 | 0 | nt | nt
Cc1ccc(OCC(=O)OCC(=O)N2c3ccccc3CC2C)cc1C (configuration not stated) | 10 | -10 | -2 | -1 | -1 | nt | nt
CCN1C[C@@H]2[C@@H]3C(=O)N(C)C(=O)[C@@H]3[C@](Cc3ccccc3)(C1=O)N2C(=O)c1ccc(C(C)(C)C)cc1 | 4 | -15 | -9 | -5 | -1 | nt | nt
COC(=O)c1sc2nc(C)nc(SCC(=O)N3CCC(C(=O)O)CC3)c2c1C | 5 | -2 | 2 | 11 | -2 | nt | nt
CN(CC(=O)N1CCCCCC1)S(=O)(=O)c1ccc(Br)cc1 | 4 | 0 | -7 | 3 | -1 | nt | nt
CCOC(=O)c1cc([N+](=O)[O-])cc([N+](=O)[O-])c1Sc1ncnc2nc[nH]c12 | 38* | 39 | 47 | 58* | -3 | 47* | 47* | ABHD5 PLIN5 conf=62*;HNF4 counter=102*
CC(C)CNC(=S)NC(=O)c1ccc(Cl)cc1Cl | 1 | -5 | -8 | 2 | 2 | nt | nt
O=C(c1ccccc1)C(CCC(CN1CCOCC1)C(=O)c1ccccc1)CN1CCOCC1 (configuration not stated) | 58* | 9 | -3 | 41* | -1 | -4 | -2 | ABHD5 PLIN5 conf=46*;HNF4 counter=102*
SMILES | ABHD5-PLIN5 inh | Beta2AR agonist | PfGluPho inh | MC4R antag cAMP | MC4R barr agon | cAMP nonselect | MC4R antag conf | others
CSCCC(NC(=O)c1ccc([N+](=O)[O-])cc1Cl)C(=O)OC1CCCCC1=O (configuration not stated) | -7 | 4 | 13 | 31* | 0 | 14* | 39*
CCc1nnc(NC(=O)c2nc(S(=O)(=O)Cc3ccccc3)ncc2Cl)s1 | 34* | 0 | -12 | 30* | -1 | 12 | 9 | ABHD5 PLIN5 conf=69*;HNF4 counter=48*
O=C(NCc1ccccc1)c1nc(S(=O)(=O)Cc2ccccc2)ncc1Cl | 51* | 26 | 23 | 48* | -4 | 34* | 60* | ABHD5 PLIN5 conf=89*;HNF4 counter=105*
Cc1nc2ccccc2c(=O)n1Cc1ccco1 | -1 | 0 | 6 | 5 | -1 | nt | nt
CCc1nnc(NC(=O)c2nc(S(=O)(=O)Cc3ccc(C)cc3)ncc2Cl)s1 | 25* | 29 | -6 | 31* | -6 | 23* | 39* | ABHD5 PLIN5 conf=68*;HNF4 counter=43*
CC(=O)COc1cc(C)cc2oc(=O)cc(-c3ccccc3)c12 | 1 | -6 | -20 | 18 | 5 | nt | nt
O=Nc1c(-c2c(O)[nH]c3cc(Br)ccc23)[nH]c2ccccc12 | 3 | 43* | 34 | 62* | 14* | 5 | 56* | MC4R barr ag=0;MOR DOR agonist=3

Source: PubChem (several laboratories)
